APJ agonist – agonists of human APJ apelin receptor; P35414; CHO-K1 APJ PathHunter beta-arrestin, luminescence; 0% DMSO wells, 100% apelin; activation, % at 20 µM; 0.11% of 330,000 active; AID 2520;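 active means activation more than six SD over the plate average, tested at 20 µM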
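Material: engineered CHO-K1 APJ arrestin reporter cells; amount: 1000 CHO-K1 reporter cells seeded per well; incubation: compound stimulation 90 min at 25 °C, detection 60 min; signal: luminescent beta-gal fragment complementation, chemiluminescent substrate; read-out basis: APJ agonist activity; controls: DMSO-only wells as negative, 10 nM Apelin-13 as positive control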
CCR6 antagonist – CCR6 (human) receptor antagonism | CHO-K1 CCR6 PathHunter beta-arrestin, luminescence, CCL20-stimulated | 0.49% of 340,000 active | AID 493098 | inhibition, % at 20 µM;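 active means compounds whose inhibition of the agonist-driven luminescence signal at 20 µM reaches about 50%, limit read from the data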;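 further: cells stimulated with CCL20 at 14 nM final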
CXCR6 inh – blocks human CXCR6 beta-arrestin recruitment | AID 602244 | 0.36% of 360,000 active | O00574 | CHO-K1 PathHunter CXCR6 beta-arrestin, luminescence | inhibition, % at 20 µM; in the data active means inhibition above about 34%, passing the limit was not always enough;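 further: antagonist mode with CXCL16 agonist at 10 nM final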
Target sequence (O00574 whole entry, looked up): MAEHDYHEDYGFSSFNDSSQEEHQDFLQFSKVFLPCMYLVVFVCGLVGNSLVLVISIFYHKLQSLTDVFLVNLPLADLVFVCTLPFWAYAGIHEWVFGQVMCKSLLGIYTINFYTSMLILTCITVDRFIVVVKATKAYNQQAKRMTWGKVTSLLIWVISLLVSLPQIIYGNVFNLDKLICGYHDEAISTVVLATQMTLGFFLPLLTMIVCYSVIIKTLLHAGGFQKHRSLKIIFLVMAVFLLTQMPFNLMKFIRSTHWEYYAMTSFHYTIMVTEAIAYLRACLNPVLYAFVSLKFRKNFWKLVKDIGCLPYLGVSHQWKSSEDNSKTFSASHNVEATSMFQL
APJ antagonist – APJ receptor antagonism; inhibition, % at 20 µM; P35414; 0.32% of 330,000 active; CHO-K1 APJ beta-arrestin complementation, luminescence;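 active means inhibition above about 40% at 20 µM, limit read from the data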;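 further: cells challenged with 10 nM apelin-13 agonist together with compound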
EBI2 antag – antagonists of human EBI2 receptor | P32249 | inhibition, % at 5 µM | 0.81% of 360,000 active | EBI2 beta-arrestin recruitment, luminescence, 7a,25-OHC stimulated | AID 651636; in the data active means inhibition above about 38%;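 further: enzyme fragment complementation signal reports receptor beta-arrestin coupling in cells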
APJ antag confirm – confirmation of human APJ apelin receptor antagonists; 66% of 950 active; APJ beta-arrestin recruitment, luminescence, antagonist mode; inhibition, % at 20 µM; shares compounds with APJ antagonist; in the data active means inhibition above about 50%
A number is an active result. Most compounds without a hit are left out; they make up all but 1.5% or so of the library.

Screening O=C(CN1C(=O)c2ccccc2C1=O)NCC(=O)OCC(=O)c1ccc(Br)cc1 returned APJ agonist inactive, CCR6 antagonist inactive, CXCR6 inh inactive, APJ antagonist inactive and EBI2 antag inactive.
O=C(CNc1ccc(F)cc1)c1ccccc1 was read as APJ agonist inactive, CCR6 antagonist 80.2, CXCR6 inh 53.3, APJ antagonist 75.6, EBI2 antag inactive and APJ antag confirm 110.5.
COCCNc1nc(Oc2cccc3ccccc23)c2sccc2n1 was read as CXCR6 inh inactive and EBI2 antag inactive.
Screening CN(C)S(=O)(=O)n1cc(/C=C(\NC(=O)c2ccccc2Cl)C(=O)N2CCOCC2)c2ccccc21 returned APJ agonist inactive, CCR6 antagonist inactive, CXCR6 inh inactive, APJ antagonist 50, EBI2 antag inactive and APJ antag confirm inactive.
COc1ccc(S(=O)(=O)N2CCN(CC(O)COc3ccc(C#N)cc3)CC2)cc1OC (configuration not stated) was read as APJ agonist inactive, CCR6 antagonist inactive, CXCR6 inh inactive, APJ antagonist inactive and EBI2 antag inactive.
CCOC(=O)C1(C)CCCN(C(=O)c2cccc(OC(F)(F)F)c2)C1 (configuration not stated) was read as CXCR6 inh inactive and EBI2 antag inactive.
For CC1=CC(=O)Nc2ccccc2S1 the results were CCR6 antagonist inactive, CXCR6 inh inactive and EBI2 antag inactive.
`CC(C(=O)OCC(=O)c1cccc([N+](=O)[O-])c1)N1C(=O)C2C3CCC(C3)C2C1=O` (configuration not stated) gave APJ agonist inactive, CCR6 antagonist 55, CXCR6 inh inactive, APJ antagonist 58, EBI2 antag inactive and APJ antag confirm 53.
Screening CO[C@H]1CN(C)C(=O)c2cc(NC(=O)C3CCCC3)ccc2OC[C@@H](C)NC[C@H]1C returned EBI2 antag inactive.
CN1C(=O)/C(=C\c2cc(N=Nc3ccccc3)ccc2O)SC1=S was read as APJ agonist inactive, CCR6 antagonist 55, CXCR6 inh 52, APJ antagonist 68, EBI2 antag inactive and APJ antag confirm 109.
Screening OCC[C@H]1NCc2cc(CO)cc(-c3ccccc3)c21 returned CCR6 antagonist inactive, CXCR6 inh inactive and EBI2 antag inactive.
For N#Cc1cnc(Nc2nc3ccccc3o2)nc1-c1ccccc1 the results were APJ agonist inactive, CCR6 antagonist 55, CXCR6 inh inactive, APJ antagonist 52, EBI2 antag inactive and APJ antag confirm inactive.
Cn1cccc1/C=C(/C#N)C(N)=S was read as APJ agonist inactive, CCR6 antagonist inactive, CXCR6 inh inactive, APJ antagonist 41, EBI2 antag inactive and APJ antag confirm 58.
`C[C@@H]1ON(C)[C@H]2C[C@H]3c4[nH]c5ccc(-c6ccc7c(c6)OCO7)cc5c4CCN3C(=O)[C@@H]12` gave CXCR6 inh inactive and EBI2 antag inactive.
CCN(CC)c1ccc2c(C)c(Cl)c(=O)oc2c1 was read as APJ agonist inactive, CCR6 antagonist inactive, CXCR6 inh inactive, APJ antagonist inactive and EBI2 antag inactive.
`COc1cc(/C=C2\CCC/C(=C\c3ccc(O)c(OC)c3)C2=O)ccc1O` gave APJ agonist inactive, CCR6 antagonist inactive, CXCR6 inh inactive, APJ antagonist 40, EBI2 antag inactive and APJ antag confirm 80.
Screening CCc1nc2ccc(C(=O)N(C)Cc3ccccc3)cn2c1N(C)Cc1ccc(OC)cc1 returned CXCR6 inh inactive and EBI2 antag inactive.
`Cc1ccc(S(=O)(=O)Nc2cccc3cccnc23)cc1` gave APJ agonist inactive, CCR6 antagonist 86, CXCR6 inh 70, APJ antagonist 76, EBI2 antag inactive and APJ antag confirm 96.
`O=C1Nc2ccccc2/C1=C/c1cnc(-c2ccccc2)[nH]1` gave APJ agonist inactive, CCR6 antagonist inactive, CXCR6 inh inactive, APJ antagonist inactive and EBI2 antag inactive.
`C=CC[C@@H](CC(=O)N(CCO)Cc1ccccc1)C(=O)N[C@H](COC(=O)[C@@H](CC=C)Cc1ccc(F)cc1)Cc1ccccc1` gave APJ agonist inactive, CCR6 antagonist inactive, CXCR6 inh inactive, APJ antagonist inactive and EBI2 antag inactive.
Screening COc1ccccc1CNC(=O)Nc1nc(C(N)CCc2ccccc2)cs1 (configuration not stated) returned CXCR6 inh inactive and EBI2 antag inactive.
For O=[N+]([O-])c1ccc(O)c(/C=N/Nc2ccc(Cl)nn2)c1 the results were APJ agonist inactive, CCR6 antagonist 90, CXCR6 inh 79, APJ antagonist 55, EBI2 antag 77 and APJ antag confirm 81.
O=C(O)c1cccc(Nc2ccc([N+](=O)[O-])c3nonc23)c1 was read as APJ agonist inactive, CCR6 antagonist 58, CXCR6 inh inactive, APJ antagonist 41, EBI2 antag inactive and APJ antag confirm 78.
Screening NS(=O)(=O)c1ccc(NNC(=O)c2ccc(Br)o2)c([N+](=O)[O-])c1 returned APJ agonist inactive, CCR6 antagonist 69, CXCR6 inh inactive, APJ antagonist 52, EBI2 antag inactive and APJ antag confirm 82.
For COc1cc2c(cc1NC(=O)c1ccc(C)c([N+](=O)[O-])c1)oc1ccccc12 the results were APJ agonist inactive, CCR6 antagonist inactive, CXCR6 inh inactive, APJ antagonist inactive and EBI2 antag inactive.
COCCN(C(=O)c1csnn1)C(C(=O)NC1CCCC1)c1ccccc1F (configuration not stated) was read as APJ agonist inactive, CCR6 antagonist inactive, CXCR6 inh inactive, APJ antagonist 53, EBI2 antag inactive and APJ antag confirm inactive.
`Oc1ccc2ccccc2c1N=Nc1ccccc1F` gave APJ agonist inactive, CCR6 antagonist inactive, CXCR6 inh inactive, APJ antagonist inactive and EBI2 antag inactive.
NC(Cc1ccccc1)c1csc(NC(=O)c2cccc(OC(F)(F)F)c2)n1 (configuration not stated) was read as CXCR6 inh inactive and EBI2 antag inactive.
For Cc1ccc(S(=O)(=O)N2C[C@H]3C(=O)C[C@@H]4C(=O)N(c5ccccc5)C(=O)[C@@H]4[C@@H]3C[C@H]2c2cccc(Cl)c2)cc1 the results were CXCR6 inh inactive and EBI2 antag inactive.
Screening Cc1nn(CCC(=O)NNC(=S)NCC(C)C)c(C)c1Br returned APJ agonist inactive, CCR6 antagonist 53, CXCR6 inh inactive, APJ antagonist 77, EBI2 antag inactive and APJ antag confirm 115.
O=C1NC(=O)/C(=C/c2cccc([N+](=O)[O-])c2)N1 was read as APJ agonist inactive, CCR6 antagonist inactive, CXCR6 inh inactive, APJ antagonist inactive and EBI2 antag inactive.
Screening CCN(c1ccccc1)S(=O)(=O)c1ccc(Cl)c(NC(=O)CN2C(=O)NC3(CCCC3)C2=O)c1 returned APJ agonist inactive, CCR6 antagonist inactive, CXCR6 inh inactive, APJ antagonist 41, EBI2 antag inactive and APJ antag confirm 66.

Screening results deposited in PubChem BioAssay by Sanford-Burnham Center for Chemical Genomics.
